Assay [1] has as its target T1, Peroxisome proliferator-activated receptor alpha (Homo sapiens) (UniProt Q07869).
T1 sequence (whole entry): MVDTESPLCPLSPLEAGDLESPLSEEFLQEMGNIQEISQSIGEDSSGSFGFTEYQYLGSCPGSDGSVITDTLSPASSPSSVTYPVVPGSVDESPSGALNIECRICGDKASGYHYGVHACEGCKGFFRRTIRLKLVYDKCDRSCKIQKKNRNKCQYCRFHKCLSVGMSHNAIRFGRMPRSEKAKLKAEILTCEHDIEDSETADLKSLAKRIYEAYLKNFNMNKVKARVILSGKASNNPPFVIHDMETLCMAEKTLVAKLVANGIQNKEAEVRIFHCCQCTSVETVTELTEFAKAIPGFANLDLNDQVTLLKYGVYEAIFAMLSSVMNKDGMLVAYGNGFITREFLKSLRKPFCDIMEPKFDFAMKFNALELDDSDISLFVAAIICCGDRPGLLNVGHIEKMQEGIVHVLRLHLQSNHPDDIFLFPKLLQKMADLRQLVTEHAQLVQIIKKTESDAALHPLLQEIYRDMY
Briefly: Agonist activity at human PPARalpha in human HuH-7 cells assessed as increase in CPT1A gene expression at 50 uM incubated for 24 hrs by SYBR-green based qPCR analysis. In kind it is cell-based. The settings on record: filed as agonist. The essentials: (§1)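 Cells were seeded at 2×10^5 per well and treated 24 h later with compound in DMSO (final 0.1%). The next day, cells were washed and scraped into RLT buffer. RNA was isolated, and target gene mRNA was quantified by SYBR-green qPCR with specific primers.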

Assay [2] addresses T1, Peroxisome proliferator-activated receptor alpha (Homo sapiens). Briefly: Agonist activity at human PPARalpha in human HuH-7 cells assessed as increase in ACOX1 gene expression at 50 uM incubated for 24 hrs by SYBR-green based qPCR analysis. It counts as cell-based. The essentials: as §1
On the technique in general: Quantitative PCR measures a nucleic acid by following its amplification.

In assay [3] the target is T2, Oxysterols receptor LXR-beta (Homo sapiens) (UniProt P55055).
T2 sequence (whole entry): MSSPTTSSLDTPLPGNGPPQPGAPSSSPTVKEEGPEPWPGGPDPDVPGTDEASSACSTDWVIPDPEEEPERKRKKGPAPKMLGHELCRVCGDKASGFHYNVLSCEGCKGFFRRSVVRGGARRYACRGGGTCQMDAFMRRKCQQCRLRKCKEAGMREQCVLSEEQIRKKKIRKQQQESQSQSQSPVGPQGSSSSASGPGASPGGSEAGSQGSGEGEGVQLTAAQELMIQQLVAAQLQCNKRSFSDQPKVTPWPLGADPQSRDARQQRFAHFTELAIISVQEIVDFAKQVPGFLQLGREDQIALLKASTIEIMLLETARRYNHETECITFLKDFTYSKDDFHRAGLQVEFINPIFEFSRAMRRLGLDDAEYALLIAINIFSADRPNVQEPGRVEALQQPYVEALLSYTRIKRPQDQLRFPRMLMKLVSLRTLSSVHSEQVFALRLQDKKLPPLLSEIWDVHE
Briefly: Agonist activity at recombinant human LXRbeta LBD (155 to 461 residues) expressed in African green monkey COS-1 cells at 25 to 50 uM incubated for 18 hrs by luciferase reporter gene assay. It counts as cell-based. The settings on record: dose 25-50 µM. The essentials: (§2)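 Transient Gal4 one-hybrid assay in COS-1 cells (7×10^4 per well), transfected 24 h after seeding. Plasmids were Gal4-DBD fused to the human nuclear receptor LBD, a 5×UAS-SV40 luciferase reporter and pRL-CMV Renilla control. Ligand in DMSO (final 0.1%) was added 5 h post-transfection. Dual-luciferase activity was read after 18 h, expressed as RLU, from three biological replicates in quadruplicate.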

The target of assay [4] is T1, Peroxisome proliferator-activated receptor alpha (Homo sapiens). Briefly: Agonist activity at human PPARalpha in 8 day differentiated human SGBS cells assessed as increase in FABP4 gene expression at 25 uM incubated for 24 hrs by SYBR-green based qPCR analysis. It counts as cell-based. The essentials:
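SGBS preadipocytes were seeded at passage P6-P8 and grown to confluence. They were differentiated for 4 days in Quickdiff (3FC plus dexamethasone, IBMX and rosiglitazone), then kept in 3FC with medium renewed every fourth day. On day 8, cells were stimulated for 24 h in 3FC with compound:BSA or rosiglitazone. SYBR-green qPCR used gene-specific primers. Data are mean ± SEM of three biological replicates in duplicate.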

The next assay has as its system COS-1. The assay can be described thus: Agonist activity at recombinant full length human PPARalpha/gamma/RXRalpha expressed in African green monkey COS-1 cells assessed as induction of CPT1A driven luciferase reporter activity at 25 uM incubated for 18 hrs by dual luciferase reporter gene assay. In kind it is cell-based. The settings on record: filed as agonist. In a few lines:
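COS-1 cells were kept in DMEM/10% FBS at 37 °C, 5% CO2, and seeded at 7×10^4 per well. After 24 h they were lipofected with full-length PPAR and RXR expression plasmids, a PLIN1- or CPT1A-driven luciferase reporter and pRL-CMV Renilla control. Compound in DMSO (final 0.1%) was added 5 h later. After 18 h, cells were lysed for Dual-Luciferase readout. Three biological replicates were run in quadruplicate.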
Background: A reporter such as luciferase makes a cellular process visible.

Another assay relates to SGBS. The assay can be described thus: Effect on diabetic complication pathway in 8 day differentiated human SGBS cells assessed as downregulation of AGE-RAGE signalling genes at 25 uM incubated for 8 days by Illumina sequencing method. It counts as functional, cell-based. In a few lines: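 SGBS cells were differentiated 4 days in Quickdiff supplemented with compound:BSA or rosiglitazone, then 4 days in 3FC. Total RNA was extracted, and strand-specific TruSeq libraries were sequenced on NextSeq 500 (2×75 bp paired-end). Reads were aligned to hg19 with Tophat/Bowtie and counted as RPKM by Cufflinks. Values are log2 fold over day 0 cells, grouped into KEGG gene sets (n = 2-4).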

For assay [5], the target named is T3, Peroxisome proliferator-activated receptor gamma (Homo sapiens, UniProt P37231).
T3 sequence (P37231 whole entry): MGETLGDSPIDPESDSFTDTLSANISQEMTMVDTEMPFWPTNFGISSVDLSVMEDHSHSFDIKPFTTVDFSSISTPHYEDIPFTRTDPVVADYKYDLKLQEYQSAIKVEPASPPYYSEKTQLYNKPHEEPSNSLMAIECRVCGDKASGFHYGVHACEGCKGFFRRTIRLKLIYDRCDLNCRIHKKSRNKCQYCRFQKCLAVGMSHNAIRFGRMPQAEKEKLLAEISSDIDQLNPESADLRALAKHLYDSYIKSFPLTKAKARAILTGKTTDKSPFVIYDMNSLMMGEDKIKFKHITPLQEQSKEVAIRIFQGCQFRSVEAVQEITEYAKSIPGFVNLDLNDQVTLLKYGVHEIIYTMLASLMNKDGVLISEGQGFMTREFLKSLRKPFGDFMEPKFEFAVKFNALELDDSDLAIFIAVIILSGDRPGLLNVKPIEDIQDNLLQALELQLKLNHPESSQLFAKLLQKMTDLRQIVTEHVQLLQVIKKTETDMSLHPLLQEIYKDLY
Briefly: Agonist activity at recombinant human PPARgamma LBD (205 to 505 residues) expressed in African green monkey COS-1 cells incubated for 18 hrs by luciferase reporter gene assay. It counts as cell-based. The essentials: as §2

Calls of active or inactive are those of the source. No cut-off for these calls is given here.

What is called EC50 is the concentration that produces a half-maximal response. With `CCCCCCCC(=O)/C=C/CCCCCC(=O)O`, the result (in assay [1]; in the assay with COS-1; in the assay with SGBS) was Active. Further, the outcome in assay [2], in assay [3] and in assay [4] was inactive. For the same molecule, the EC50 in assay [5] came to 10 µM.

In the case of `CCCCC/C=C/C(=O)CCCCCCCC(=O)O`, the outcome (in assay [1]; in the assay with COS-1; with SGBS) was Active. Further, the result in assay [2], in assay [3] and in assay [4] was inactive. Also, the EC50 in assay [5] was found to be 8.5 µM.

These data come from ChEMBL document CHEMBL4715825, “Synthesis and biological evaluations of marine oxohexadecenoic acids: PPARα/γ dual agonism and anti-diabetic target gene effects” (Eur J Med Chem, 2018).
